Data on one molecule can be found in the M2OR odorant receptor database.

The target in the test is T1, OR10A6 (Homo sapiens) (UniProt Q8NH74).
T1 sequence (whole entry): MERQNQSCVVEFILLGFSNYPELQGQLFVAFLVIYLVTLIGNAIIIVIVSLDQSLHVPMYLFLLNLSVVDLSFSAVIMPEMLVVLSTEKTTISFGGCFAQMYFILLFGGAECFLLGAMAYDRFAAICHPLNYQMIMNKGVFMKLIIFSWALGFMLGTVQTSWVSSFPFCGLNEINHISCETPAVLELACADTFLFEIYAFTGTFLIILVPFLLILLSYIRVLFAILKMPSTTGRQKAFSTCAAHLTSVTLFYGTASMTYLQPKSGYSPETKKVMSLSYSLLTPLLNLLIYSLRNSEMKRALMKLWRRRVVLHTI
The settings on record: stereoisomer not certain. In outline:
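Transient luciferase assays in mammalian cell lines were common, though methods varied by source. The values come from published papers and their supplementary material, with extra details from the original authors when needed. Responsive refers to a measured signal the original authors judged statistically different from baseline, and non-responsive (inactive) to the remainder.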
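Note: active if original authors judged signal statistically different from baseline.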

`CCC(=O)OCCCc1ccccc1`: the “odorant receptor agonist call” value was “inactive”.
